Test results: ChEMBL document CHEMBL4689842, “EUbOPEN Chemogenomics Library wave 1” (2021)
Several values for one entry are separate records, joined by “and”; a condition that tells them apart may be missing. Equal entries are not always repeated.

Test system: HEK-293T
Test: Multiplex assay against HEK293T;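 for Population Tubulin-Different-Phenotype (%): share of the cells with healthy nuclei that show this phenotype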
Format: toxicity, cell-based
Details: human
In short: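 Hoechst33342, BioTracker Green Microtubule Cytoskeleton Dye, MitoTracker Red and Annexin V Alexa Fluor 680 were added to live cells at seeding, and imaging on a CQ1 microscope at 37°C and 5% CO2 followed compound addition. Gating by CellPathfinder machine learning separated cells into Hoechst high-intensity objects or normal cells, then normal cells into healthy, pyknosed or fragmented nuclei, then pyknosed cells into mitotic or apoptotic. Per cents of healthy-nucleus cells are reported for the tubulin, mitochondrial-mass and membrane-permeability phenotypes.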

[1] = 12 h, 1 µM, compound concentration 1 uM, replicate 1
[2] = 12 h, 1 µM, compound concentration 1 uM, replicate 2
[3] = 12 h, 10 µM, compound concentration 10 uM, replicate 1
[4] = 12 h, 10 µM, compound concentration 10 uM, replicate 2
[5] = 24 h, 1 µM, compound concentration 1 uM, replicate 1
[6] = 24 h, 1 µM, compound concentration 1 uM, replicate 2
[7] = 24 h, 10 µM, compound concentration 10 uM, replicate 1
[8] = 24 h, 10 µM, compound concentration 10 uM, replicate 2
[9] = 48 h, 1 µM, compound concentration 1 uM, replicate 1
[10] = 48 h, 1 µM, compound concentration 1 uM, replicate 2
[11] = 48 h, 10 µM, compound concentration 10 uM, replicate 1
[12] = 48 h, 10 µM, compound concentration 10 uM, replicate 2

SMILES: CS(=O)(=O)N1CCCC(NC(=O)[C@H](CCC2CCCCC2)NC(=O)c2ccc(CNc3ncnc4c3nnn4-c3ccccc3)cc2)C1 (some centres not stated) [SR-301]
- Population Apoptotic (%) [1]: 26% and 51% and 37%
- Population Fragmented Nuclei (%) [1]: 13% and 14% and 15%
- Population Healthy Nuclei (%) [1]: 22% and 17% and 20%
- Population Hoechst High Intensity Objects (%) [1]: 13% and 14%
- Population Membrane Permeable-Phenotype (%) [1]: 8% and 3%
- Population Mitochondria Different-Phenotype (%) [1]: 85% and 84%
- Population Mitotic Cells (%) [1]: 73% and 48% and 62%
- Population Normal (%) [1]: 86% and 85%
- Population Pyknosed Nuclei (%) [1]: 64% and 67%
- Population Tubulin-Different-Phenotype (%) [1]: 46% and 57% and 55%
- Total Cell Count [1]: 584 and 339 and 397
- Population Apoptotic (%) [2]: 20% and 16% and 18%
- Population Fragmented Nuclei (%) [2]: 5% and 8% and 4%
- Population Healthy Nuclei (%) [2]: 41% and 36% and 50%
- Population Membrane Permeable-Phenotype (%) [2]: 4% and 1% and 5%
- Population Mitochondria Different-Phenotype (%) [2]: 41% and 30%
- Population Mitotic Cells (%) [2]: 79% and 83% and 81%
- Population Normal (%) [2]: 94% and 98% and 96%
- Population Pyknosed Nuclei (%) [2]: 53% and 55% and 45%
- Population Tubulin-Different-Phenotype (%) [2]: 43% and 26% and 29%
- Total Cell Count [2]: 247 and 189 and 243
- Population Apoptotic (%) [3]: 68% and 73%
- Population Fragmented Nuclei (%) [3]: 20% and 14% and 21%
- Population Healthy Nuclei (%) [3]: 6% and 12% and 9%
- Population Hoechst High Intensity Objects (%) [3]: 17%
- Population Membrane Permeable-Phenotype (%) [3]: 10%
- Population Mitochondria Different-Phenotype (%) [3]: 76% and 85% and 86%
- Population Mitotic Cells (%) [3]: 31% and 26%
- Population Normal (%) [3]: 82%
- Population Pyknosed Nuclei (%) [3]: 73% and 68%
- Population Tubulin-Different-Phenotype (%) [3]: 71% and 66%
- Total Cell Count [3]: 404 and 541 and 467
- Population Apoptotic (%) [4]: 51% and 84% and 91%
- Population Fragmented Nuclei (%) [4]: 9% and 13% and 19%
- Population Healthy Nuclei (%) [4]: 28% and 26% and 20%
- Population Hoechst High Intensity Objects (%) [4]: 8% and 13% and 20%
- Population Mitochondria Different-Phenotype (%) [4]: 43% and 78% and 82%
- Population Normal (%) [4]: 92% and 86% and 79%
- Population Pyknosed Nuclei (%) [4]: 61% and 60%
- Population Tubulin-Different-Phenotype (%) [4]: 43% and 40% and 57%
- Total Cell Count [4]: 225 and 185 and 216
- Population Apoptotic (%) [5]: 26% and 40% and 55%
- Population Fragmented Nuclei (%) [5]: 18% and 19%
- Population Healthy Nuclei (%) [5]: 19% and 18% and 14%
- Population Hoechst High Intensity Objects (%) [5]: 19% and 18% and 16%
- Population Membrane Permeable-Phenotype (%) [5]: 6% and 5% and 2%
- Population Mitochondria Different-Phenotype (%) [5]: 72% and 77% and 78%
- Population Mitotic Cells (%) [5]: 73% and 60% and 44%
- Population Normal (%) [5]: 80% and 81% and 83%
- Population Pyknosed Nuclei (%) [5]: 61% and 62% and 66%
- Population Tubulin-Different-Phenotype (%) [5]: 48% and 57% and 65%
- Total Cell Count [5]: 594 and 385 and 349
- Population Apoptotic (%) [6]: 29% and 24%
- Population Fragmented Nuclei (%) [6]: 3% and 2% and 6%
- Population Healthy Nuclei (%) [6]: 64% and 67% and 57%
- Population Hoechst High Intensity Objects (%) [6]: 3% and 2%
- Population Membrane Permeable-Phenotype (%) [6]: 3% and 4%
- Population Mitochondria Different-Phenotype (%) [6]: 41% and 43% and 33%
- Population Mitotic Cells (%) [6]: 70% and 75%
- Population Normal (%) [6]: 96% and 97%
- Population Pyknosed Nuclei (%) [6]: 32% and 30% and 36%
- Population Tubulin-Different-Phenotype (%) [6]: 52% and 36% and 34%
- Total Cell Count [6]: 298 and 240 and 293
- Population Apoptotic (%) [7]: 81% and 77% and 85%
- Population Fragmented Nuclei (%) [7]: 28% and 20% and 26%
- Population Healthy Nuclei (%) [7]: 3% and 5%
- Population Hoechst High Intensity Objects (%) [7]: 19% and 18% and 20%
- Population Membrane Permeable-Phenotype (%) [7]: 8% and 9% and 0%
- Population Mitochondria Different-Phenotype (%) [7]: 58% and 77% and 81%
- Population Mitotic Cells (%) [7]: 18% and 22% and 14%
- Population Normal (%) [7]: 80% and 81% and 79%
- Population Pyknosed Nuclei (%) [7]: 68% and 74% and 69%
- Population Tubulin-Different-Phenotype (%) [7]: 33% and 54%
- Total Cell Count [7]: 495 and 531 and 410
- Population Apoptotic (%) [8]: 96% and 55% and 93%
- Population Fragmented Nuclei (%) [8]: 15% and 11%
- Population Healthy Nuclei (%) [8]: 36% and 42% and 39%
- Population Hoechst High Intensity Objects (%) [8]: 17% and 10% and 14%
- Population Membrane Permeable-Phenotype (%) [8]: 7% and 5% and 11%
- Population Mitochondria Different-Phenotype (%) [8]: 95% and 51% and 90%
- Population Normal (%) [8]: 82% and 89% and 85%
- Population Pyknosed Nuclei (%) [8]: 48% and 45%
- Population Tubulin-Different-Phenotype (%) [8]: 46% and 47% and 74%
- Total Cell Count [8]: 210 and 253 and 187
- Population Apoptotic (%) [9]: 23% and 35% and 54%
- Population Fragmented Nuclei (%) [9]: 21% and 28% and 19%
- Population Healthy Nuclei (%) [9]: 17% and 11% and 15%
- Population Hoechst High Intensity Objects (%) [9]: 22% and 24%
- Population Membrane Permeable-Phenotype (%) [9]: 4% and 5%
- Population Mitochondria Different-Phenotype (%) [9]: 54% and 70% and 71%
- Population Mitotic Cells (%) [9]: 77% and 64% and 45%
- Population Normal (%) [9]: 77% and 75%
- Population Pyknosed Nuclei (%) [9]: 60% and 64%
- Population Tubulin-Different-Phenotype (%) [9]: 39% and 52%
- Total Cell Count [9]: 604 and 398 and 345
- Population Apoptotic (%) [10]: 20% and 12%
- Population Fragmented Nuclei (%) [10]: 4% and 3%
- Population Healthy Nuclei (%) [10]: 82% and 80% and 81%
- Population Hoechst High Intensity Objects (%) [10]: 4% and 3%
- Population Membrane Permeable-Phenotype (%) [10]: 3% and 1%
- Population Mitochondria Different-Phenotype (%) [10]: 17% and 20% and 18%
- Population Mitotic Cells (%) [10]: 76% and 79% and 87%
- Population Normal (%) [10]: 95% and 96%
- Population Pyknosed Nuclei (%) [10]: 12% and 15%
- Population Tubulin-Different-Phenotype (%) [10]: 41% and 35% and 33%
- Total Cell Count [10]: 527 and 453 and 385
- Population Apoptotic (%) [11]: 90% and 84% and 81%
- Population Fragmented Nuclei (%) [11]: 37% and 29% and 32%
- Population Healthy Nuclei (%) [11]: 2% and 3%
- Population Hoechst High Intensity Objects (%) [11]: 22% and 20% and 23%
- Population Membrane Permeable-Phenotype (%) [11]: 14% and 11%
- Population Mitochondria Different-Phenotype (%) [11]: 71% and 57% and 77%
- Population Mitotic Cells (%) [11]: 9% and 15% and 18%
- Population Normal (%) [11]: 77% and 79% and 76%
- Population Pyknosed Nuclei (%) [11]: 60% and 67% and 64%
- Population Tubulin-Different-Phenotype (%) [11]: 28% and 64% and 55%
- Total Cell Count [11]: 401 and 536 and 484
- Population Apoptotic (%) [12]: 92% and 82% and 60%
- Population Fragmented Nuclei (%) [12]: 15% and 17% and 12%
- Population Healthy Nuclei (%) [12]: 52% and 54% and 64%
- Population Hoechst High Intensity Objects (%) [12]: 16% and 12% and 11%
- Population Membrane Permeable-Phenotype (%) [12]: 4% and 6%
- Population Mitochondria Different-Phenotype (%) [12]: 95% and 91% and 32%
- Population Normal (%) [12]: 83% and 87% and 88%
- Population Pyknosed Nuclei (%) [12]: 32% and 27% and 23%
- Population Tubulin-Different-Phenotype (%) [12]: 46% and 86% and 45%
- Total Cell Count [12]: 209 and 191 and 306
